High-throughput results deposited in PubChem BioAssay by The Scripps Research Institute Molecular Screening Center.
Sampled rows, rich in hits. Any-hit rate of the full collection: about 3.9%.
TAAR1 antag: human TAAR1 antagonists, primary screen, Fluo-8 calcium fluorescence, CHO RD-HGA16 cells. Trace amine-associated receptor 1 (Homo sapiens), Q96RJ0. AID 624466, 2012. actives 1.5% (n = 360,000). antagonist. inhibition, % at 3 µM;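 active means inhibition above a per-plate cutoff, the mean inhibition of test compounds on that plate plus 3 SD, cut at about 49% in these data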
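System: RD-HGA16 CHO cells with stable hTAAR1 and Gα16 | Probe or stimulus: EC80 β-phenethylamine stimulus | Dosing: 3 µM, single point | Times: Dye loading 75 min at 37 °C, then 30 min room temperature | Measured by: Fluo-8 calcium-sensitive fluorescence | Read-out basis: % inhibition of agonist calcium response | Replicates: n of 1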
m5-HT2A agonist: mouse Htr2a agonists via beta-arrestin recruitment, primary screen, cell-based, luminescence; actives 0.66% (n = 360,000); CHO-K1 mHTR2A beta-arrestin complementation; percent of 30 µM serotonin response; 5-hydroxytryptamine receptor 2A (Mus musculus), P35363; activation, % at 7.6 µM; AID 624169, 2012;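 active means activation above a run cutoff, the mean activation of all tested compounds plus 3 SD, cut at about 14% in these data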
CHRM1 agonist: human M1 muscarinic receptor agonists, primary screen, Fluo-8 calcium fluorescence, CHO-K1 cells, HTS; actives 0.33% (n = 360,000); CHO-K1 hM1, agonist mode; 0% DMSO, 100% acetylcholine EC100; Muscarinic acetylcholine receptor M1 (Homo sapiens), P11229; activation, % at 3 µM;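 active means activation above the run's mean compound activation plus 3 SD, cut at about 16% in these data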;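 further: peak over basal fluorescence ratio within a 140 s kinetic read after compound addition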
Target sequence (P11229 whole entry, looked up): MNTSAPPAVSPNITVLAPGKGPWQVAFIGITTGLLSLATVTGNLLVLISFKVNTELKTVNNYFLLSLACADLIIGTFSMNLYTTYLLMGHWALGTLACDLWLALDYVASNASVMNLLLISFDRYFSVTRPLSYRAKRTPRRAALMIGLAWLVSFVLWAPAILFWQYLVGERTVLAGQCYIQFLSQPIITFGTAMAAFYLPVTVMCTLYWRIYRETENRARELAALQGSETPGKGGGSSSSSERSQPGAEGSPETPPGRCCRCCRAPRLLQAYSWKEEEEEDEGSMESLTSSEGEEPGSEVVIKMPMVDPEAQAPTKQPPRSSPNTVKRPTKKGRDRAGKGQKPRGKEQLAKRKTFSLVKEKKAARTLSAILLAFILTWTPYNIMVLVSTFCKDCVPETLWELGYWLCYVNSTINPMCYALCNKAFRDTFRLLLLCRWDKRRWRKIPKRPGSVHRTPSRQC
M1 antag: human M1 muscarinic receptor antagonists, primary screen, CHO-K1 cells, Fluo-8 calcium fluorescence, 1536-well. Muscarinic acetylcholine receptor M1 (Homo sapiens), P11229. CHO-K1 hM1, ACh EC80 antagonist. inhibition, % at 3 µM. actives 1.3% (n = 360,000). AID 588852, 2011;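 active means percent inhibition above its own plate's cutoff, namely the mean of that plate's compound wells plus 3 SD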;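 further: peak over basal fluorescence ratio during 140 s after agonist addition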
TAAR1 agonist: human TAAR1 agonists, primary screen, Fluo-8 calcium fluorescence, CHO RD-HGA16 cells. Trace amine-associated receptor 1 (Homo sapiens), Q96RJ0. vehicle wells 0%, saturating PEA agonist 100%. activation, % at 3 µM. actives 0.99% (n = 360,000);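 active means activation above the mean activation of all test compounds in the run plus 3 SD, cut at about 38% in these data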
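Assay system: CHO-derived RD-HGA16 cells with stable Gα16 and human TAAR1; timing: 17-24 h seeding, 75 min 37 °C dye, 30 min RT; read-out: % activation from peak over basal fluorescence ratio, DMSO-to-PEA scaled; measured by: kinetic Fluo-8 calcium fluorescence; benchmarks: low control DMSO, high control PEA (EC100); doses: 3 µM single concentration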
M1 PAM: human M1 muscarinic receptor positive allosteric modulators, primary screen, CHO-K1 cells, Fluo-8 calcium fluorescence, 1536-well; activation, % at 3 µM; CHO-K1 hM1, ACh EC20; 0% = ACh EC20, 100% = maximal ACh; Muscarinic acetylcholine receptor M1 (Homo sapiens), P11229; actives 0.088% (n = 360,000); in the data active means activation above about 19%, passing the limit was not always enough
OPRM1 ag: OPRM1 agonists via beta-arrestin recruitment, confirmation, counter-screen for mouse HTR2A agonist project, cell-based, luminescence, single concentration | shares compounds with m5-HT2A agonist | U2OS OPRM1 beta-arrestin PathHunter; DMSO 0%, DAMGO 9.3 µM 100% | activation, % at 9.3 µM | actives 5.3% (n = 2,300) | AID 624380, 2012;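 active means mean activation above the mean of DMSO-only wells plus 3 SD, cut at about 0.5% in these data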
m5-HT2A ag conf: mouse HTR2A agonists, beta-arrestin recruitment, confirmation, cell-based, luminescence, CHO-K1 PathHunter, triplicate. shares compounds with m5-HT2A agonist. DMSO 0%, 30 µM serotonin 100%. activation, % at 7.6 µM. actives 19% (n = 2,300). AID 624381, 2012;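 active means mean activation across triplicates above the hit threshold derived in the original primary screen, cut at about 15% in these data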
Of the large screens only hits and unclear results are named; the others gave an inactive call (follow-up assays come after a bar, where shown).

COC1C(O)CCC2(CO2)C1C1(C)OC1CC=C(C)C (stereo unspecified)	none (no result: m5-HT2A agonist, CHRM1 agonist, M1 antag, M1 PAM)
COCCOC(=O)c1c(C)n(C)c2ccc(OC(=O)N3CCOCC3)cc12	none
Cc1ccc(C(=O)N2CCN(Cc3ccc4c(c3)OCO4)CC2)o1	m5-HT2A agonist 20 | OPRM1 ag inactive | m5-HT2A ag conf inactive
O=C1CC(=O)Nc2cc(S(=O)(=O)N3CCOc4ccccc43)ccc2N1	m5-HT2A agonist 26 | OPRM1 ag inactive | m5-HT2A ag conf inactive
O=C(CN1C(=O)NC2(CCCC2)C1=O)NCc1ccc(Cl)cc1	m5-HT2A agonist 19 | OPRM1 ag inactive | m5-HT2A ag conf inactive
OCC1OC(n2ccc3c(NO)ncnc32)C(O)C1O (stereo unspecified)	m5-HT2A agonist 18 | OPRM1 ag inactive | m5-HT2A ag conf inactive
Cc1ccc(NC(=O)CN(C)C(=O)Cc2c[nH]c3ccccc23)cc1	none
CCN(CC)C(=O)CSc1nnc([C@@H](N)C(C)C)o1	none
Cc1cccc(-c2nnc(SCC(=O)Nc3cc(C)on3)n2C)c1	m5-HT2A agonist 18 | OPRM1 ag inactive | m5-HT2A ag conf inactive
C[C@@H]1ON(C)[C@H]2C[C@H]3c4[nH]c5ccccc5c4CCN3C[C@@H]12	m5-HT2A agonist 22 | OPRM1 ag inactive | m5-HT2A ag conf inactive
NC(=O)CC(NC(=O)c1ccccc1)c1ccc(NC2CCCCCCC2)c([N+](=O)[O-])c1 (stereo unspecified)	m5-HT2A agonist 19.3 | OPRM1 ag inactive | m5-HT2A ag conf inactive
O=C(C1=C(O)C(=O)N(Cc2ccco2)C1c1cccc(O)c1)c1ccco1 (stereo unspecified)	m5-HT2A agonist 16.8 | OPRM1 ag inactive | m5-HT2A ag conf inactive
O=C(c1cc(COc2ccc3ncccc3c2)on1)N1CCCC(O)C1 (stereo unspecified)	none
Cc1cc(C)c(S(=O)(=O)NCc2ccc3c(c2)OCO3)c(C)c1	none
COc1c2c(cc3ccc(=O)oc13)CCO2	m5-HT2A agonist 21 | OPRM1 ag inactive | m5-HT2A ag conf inactive
OCCC1CN(Cc2ccon2)CCN1CCc1ccccc1 (stereo unspecified)	none
O=C1C(Cl)=C(Nc2ccccc2)C(=O)c2ccccc21	none
COc1ccc(C(CNC(=O)c2cccc(S(=O)(=O)Nc3cccc(C)c3)c2)N2CCOCC2)cc1 (stereo unspecified)	none
CN(C(=O)C1CCCN(c2ncnc3c2nc2n3CCCCC2)C1)c1cccc(Cl)c1 (stereo unspecified)	none
N#CC(c1ccc(F)cc1)c1ccc(C(=O)c2ccc(F)cc2)cc1 (stereo unspecified)	TAAR1 antag 56.0, m5-HT2A agonist 14.5 | OPRM1 ag inactive | m5-HT2A ag conf inactive
c1ccc2c(c1)ccc1nnc(-c3ccc4c(c3)OCO4)n12	m5-HT2A agonist 18 | OPRM1 ag inactive | m5-HT2A ag conf inactive
C=C(C)COc1ccc(-c2nc(N)nc(C)c2-c2ccc(OC)cc2)c(O)c1	m5-HT2A agonist 18 | OPRM1 ag inactive | m5-HT2A ag conf inactive
O=C(CN1C(=O)/C(=C/c2ccc(Cl)cc2)SC1=S)NC1C=CS(=O)(=O)C1 (stereo unspecified)	m5-HT2A agonist 15 | OPRM1 ag inactive | m5-HT2A ag conf inactive
